Measurements published in the EternaBench riboswitch data.

Tested on: MS2 coat protein
Test: apparent Kd, MS2 coat protein; higher = weaker binding; RNA-MaP array; FMN 200 µM where present
In short: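 Each design was made on Illumina sequencing-chip clusters by stalled E. coli RNA polymerase and titrated with SNAP-549-labelled MS2 coat protein from 0.7 or 1.5 nM, doubling to 3 µM, in the absence and then the presence of constant ligand. The buffer was 100 mM Tris-HCl pH 7.5, 80 mM KCl, 4 mM MgCl2, BSA, DTT, yeast tRNA and Tween-20. The apparent Kd is the median of filtered per-cluster fits of binding curves, with green signal normalised to red-channel RNA signal and control-cluster median Fmax.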

[1] = designed as: OFF switch for flavin mononucleotide, no ligand
[2] = ligand present: flavin mononucleotide, designed as: OFF switch for flavin mononucleotide
[3] = designed as: ON switch for flavin mononucleotide, no ligand
[4] = ligand present: flavin mononucleotide, designed as: ON switch for flavin mononucleotide

Row | Sequence | apparent Kd [1] [nM] | apparent Kd [2] [nM] | apparent Kd [3] [nM] | apparent Kd [4] [nM]
1 | GUACGUGGACAGAAGGCGACAUGAGGAUCACCCAUGUUGGCUCGGGUAUGACCAAUCCGCAUGAUCGAGGAUAUGUCUGCGGGC | 199 | 14.8 |  | 
2 | UACAUGGAACAGAAGGGCAAUUUAUUUAAUUAUUAUUUAGAACAGCUUUGCAGGAUAUGUUUAACAUGAGGAUCACCCAUGUAC |  |  | 57.6 | 17.4
3 | UGCAUGGUAGGAUAUACGGAACAUUAGGGUUUGUUAUGUGGACAUGAGGAUCACCCAUGUAGAAGGGCCGUGCU | 45.9 | 72.3 |  | 
4 | GCAAUCGCAUGAGGAUAUGCUCGAGUUUAGAGAGCAGAAGGCAUGUCAUAAGACAUGAGGAUCACCCAUGUAGUUAAAAUGGCA |  |  | 39.9 | 9.42
5 | GGAGCCAGCACCGAGGAUAUUCAUAUUAAAACAUGAGGAUCACCCAUGUAGGCCAGAAGGCCUUGGGAGAAGGCGGACUGGCUCG |  |  | 206 | 11.4
6 | AGCUGGUGACAGCAAGAAUUUUAACAUGAGGAUCACCCAUGUAGAAGGCUGUACGGUUACCGUACAGAGGAUAUACAUAGAAAG | 43.2 | 62.2 |  | 
7 | CCCACGAAAGUCGAACGAUGAUGGAGAAGGACAAUAACAUGACAUGAGGAUCACCCAUGUGCCAUGUAGGAUAUCCAUCAUGGG | 7.49 | 6.78 |  | 
8 | AUAUUUGUGUAGAAGGUACGUGAUUAGUCAAAGUAAGGAUAUACUGACAUGAGGAUCACCCAUGUUUAAAUAGUUAAAUGUUCU |  |  | 10.9 | 8.01
9 | GUCAGCUCGUGAGGAUAUACAACACUGCUUCGGCAGUGUAUUGAGAUCACAUGAGGAUCACCCAUGUAGAAGGCACGAGCUGAU | 12.9 | 225 |  | 
10 | ACCGGCGCUUACAUGAGGAUCACCCAUGUGCGCACUCGGGCACAGGAUAUCCAUGGUAAGUAUCGGGAGAAGGGUGAGAAGAAU |  |  | 163 | 309
11 | AAAAGGCUAGGAUAUACAUGAGGAUCACCCAUGUGAGGGCACGGCCGGCGCGGGCCCGGUAGAAGGAGUCAAAA | 18.4 | 17.6 |  | 
12 | GGUGCAUAUGAGAAGGCGGUCAUGAAACAUGAUCGAGGAUAUCAUGUAAACAUGAGGAUCACCCAUGUAUGGGAAUAAUGCACC |  |  | 238 | 16
13 | AAAUUUGACGAAGGAUAUGGAUACAUGAGGAUCACCCAUGUUUAUUUUGUGAUUUUGUUUAAGUACCAGAAGGUCGAAUACAUA | 39 | 63.9 |  | 
14 | ACUUGCUUGCAGAAGGGUGACAUGAGGAUCACCCAUGUAGCGGGCCGGCUUAAAGUCAGCGCGCCACAGGAUAUGCAGGCCUCG |  |  | 14.2 | 35.1
15 | GCGUGGUUCUAGAAGGUGCUAGCGAUAAGCUAGCAAGGAUAUAGACAUGAGGAUCACCCAUGUCUUAGUGAAAUCGACACACGC | 5.35 | 5.34 |  | 
16 | GCUCGAUGUGCUGAAAACAUGAGGAUCACCCAUGUAAAUGGUCAGGAUAUUUACGUGCUUUAUGUAGAGAAGGGACCAUCGAGC |  |  | 200 | 30.9
17 | UAGAUGGGAGGAUAUGCAUAGAUACAGAUUCAUGUAGUGCUACAUGAGGAUCACCCAUGUAGAAGGCCCGUCUU | 21.2 | 225 |  | 
18 | GUGUACAGAGGAUAUGCACGAGUAGUUACGAAAGUAACUGCACAUGAGGAUCACCCAUGUAGAAGGCUGUACAC | 17.9 | 16.7 |  | 
19 | GUGCGUGGCUAGGAUAUUGUGGAGUUUAGUCAGCGAGAAGGGACUACAUGAGGAUCACCCAUGUGUAGUUGCUC | 212 | 198 |  | 
20 | GAGGAACAUGAGGAUCACCCAUGUGAGGAUAUGCAUAGUGAGCUAGUAGACGUUUAUUGCAGAAGGUACACUGA | 31.4 | 23.6 |  | 
21 | AUGUCGCACCAGAAGGGUCAACCAAUAAAUUAGACAGGAUAUGGGCGAUAAGUAUGUCGCGACAUGAGGAUCACCCAUGUCCGG |  |  | 11.6 | 5.95

Row | Sequence | apparent Kd [1] [nM] | apparent Kd [2] [nM] | apparent Kd [3] [nM] | apparent Kd [4] [nM]
22 | GGGUACAUCGGAGGAUAUCAUGUAAAUACAUGAGGAUCACCCAUGUCGAUGGAGAAAUCGGAGAUUGAGAAGGCCGAUGUACCG |  |  | 16.9 | 7.1
23 | AAACAUGUCCGAGGAUAUCUGGAAACUUUUUCAAGAGAAGGCGGACAUGAGGAUCACCCAUGUCUCUCCUCAUCAAAUCCAAGU | 7.94 | 50.3 |  | 
24 | GGGCUGCGACGCAGCCCAACAAAACAUGAGGAUCACCCAUGUCAGGAUAUACCGAUGCAGCAUCUGUAGAAGGGACAGAUCCAA | 90.4 | 92.4 |  | 
25 | UAUUAGUAAGGAUAUCCUUGCAUGGACGAAAGUCCAUGCAAGGAGAAGGUACAUGAGGAUCACCCAUGUUCAUU | 17.2 | 17.9 |  | 
26 | AUAAUUUUAUUUUUCUAUUAUAUCAGAAGGCAUUACAUGAGGAUCACCCAUGUUUUGGAUAGUAAUGAGGAUAUGAUAUGGUUA | 11.1 | 28.2 |  | 
27 | AUUGACUGAGGAUAUUGUACUGCUGACAUGAGGAUCACCCAUGUAUGCUAACUCGGCCGUCGAGAAGGCAGUAAUG | 39 | 27.3 |  | 
28 | ACGGCUGUCAGAGGAUAUGGUUACAUGAGGAUCACCCAUGUCAAGGGUCUAAUUAAGUAUAACUACUAGAAGGCUGAUGGCCUA | 263 | 144 |  | 
29 | UGGUUUAGUGUUAGGAUAUAAUCCGAAGUCAGCGAUUAGAAGGAACAUGAGGAUCACCCAUGUUUUAGAUAACC | 16 | 16.9 |  | 
30 | UCAUGGUAGCAGGAUAUGCUUGUAAUUUUUUUUGCAGAAGGGCUUACAUGAGGAUCACCCAUGUGUUAGGUCUA | 32.8 | 46.7 |  | 
31 | AUUAAGUGAGGAUAUACAAGAUCGCUUACCGCCAAAGGCGGACAUGAGGAUCACCCAUGUAGAAGGCACAAAUU | 45.7 | 270 |  | 
32 | UGUCGGAGCAGAGGAUAUUACAUGAGGAUCACCCAUGUAUGAACCAAUAGCUGGAAACAGCAAUGUAAGAAGGCUGCUCCGCCA | 11.8 | 187 |  | 
33 | UGCAGACAUGAGGAUCACCCAUGUCAGGAUAUUGGACUAUGCAAUGUAUUGUUAGUACCAAGAAGGGACCCGUC | 31.8 | 27.2 |  | 
34 | AAACAUGUCCGAGGAUAUCUGGAAACAUUUUCAAGAGAAGGCGGACAUGAGGAUCACCCAUGUCUCUCCUCAUCAACUACAAUU | 8.31 | 58.1 |  | 
35 | CAGCCCUGAGGAUAUCCCUACUCGCACAUGAGGAUCACCCAUGUCCUCCUCCGGGCUUCGGGAGAAGGCAGGUCUC | 22.4 | 93.5 |  | 
36 | CUCAUCCUUACAGGCUGAGACAUGAGGAUCACCCAUGUAGGGAGAAGGGAGUUGGGCAUCUUGACUCAGGAUAUCCCGAAAGAC |  |  | 733 | 83.7
37 | AGGAUGUUAGGAUAUCGAAGGUUGUGGCAGGCGGGAAUUUGCGAGAAGGAACAUGAGGAUCACCCAUGUGAAAU | 22.9 | 22.2 |  | 
38 | GAGUGGUGGAGAGGAUAUACAUUGUUAUUCACUGUAGAAGGUUCUAACAUGAGGAUCACCCAUGUAGGACUAUUCCUGAGUUUU |  |  | 12.4 | 9.82
39 | ACUGGUCAAGGAUAUACAAUCGUGCUUCGGCACGUAAGAUCACAUGAGGAUCACCCAUGUAGAAGGUGACCAGU | 38.6 | 470 |  | 
40 | CUCUCACAGUCAGGAUAUGACGCGGAACAUGAGGAUCACCCAUGUGACGUCCCUCCAUGUACCCGUCAGAAGGGAUUAAUGGAC | 720 | 480 |  | 
41 | CUUUUGUGAGGAUAUUGGUAGUAAAUAAAUAAAAUUACUACUGAGAAGGCACAUGAGGAUCACCCAUGUUCCUC | 31.2 | 221 |  | 
42 | AAAAUUUAUUGAGGAUAUUCAUACACUGCAUACGGAGAAGGCAAACAAUCAUGAGGACAUGAGGAUCACCCAUGUUGUGACCAU |  |  | 18.9 | 15.8
